Dynein transport: blocks dynein driven cargo transport along microtubules. 3617.4 mouse cells, GR-EGFP nuclear translocation imaging; test concentration mostly 20 µM; stimulated with dexamethasone, 1 µM; hits give low values. z-score, hits read low. 220,000 tested, 0.47% active;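 active = plate z-score of nuclear minus cytoplasmic receptor signal below a set negative limit, without overly bright fluorescence or cell loss, cut at about -3.5 in these data, passing the limit was not always enough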;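 also: z-score of nuclear minus cytoplasmic ring GR-EGFP intensity difference per well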
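Also added: dexamethasone, 1.0 µM final. Medium: tet-free, stripped-serum medium. Detection: fixed, Hoechst-stained cells imaged at 10x for EGFP. Read-out: nuclear-to-cytoplasmic GR-EGFP distribution per well. Times: induction 48 h, compound 1 h, agonist 30 min.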
XBP1 UPR activ: adaptive UPR (XBP1) activation | CHO-XBP1 luciferase reporter, IRE1-XBP1 UPR activation, luminescence; percent of tunicamycin response, DMSO as zero | activation, % at 20 µM | 330,000 tested, 0.33% active | AID 463104;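 active = versus positive control, 20 µM dose yields 30% or more activation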
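assay system = CHO-XBP1 luciferase reporter cells | amount = 1000 cells/well | buffer or medium = F12 plus 10% FBS | compound dosing = single point, 20 µM final compound, 1% DMSO | incubation = 16-18 h cell attachment at 37 °C, then 6 h compound exposure | detection = Steady-Glo luminescence read | controls = tunicamycin 10 µg/mL and vehicle-only wells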
L major viab: reduces viability of Leishmania major promastigotes. resazurin fluorescence viability. 200,000 tested, 9% active. inhibition, % at 10 µM. AID 1063; in the data active = inhibition above about 50%;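 also: promastigotes grown with compound for 44 hours at 28 °C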
CHOP UPR activ: activators of apoptotic arm of unfolded protein response (CHOP) | CHO-CHOP luciferase reporter, UPR activation, luminescence; percent of tunicamycin response over DMSO baseline | 330,000 tested, 0.34% active | activation, % at 10 µM | AID 449763;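 active = at 10 µM dose, activation of 40% or more, normalized to positive control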
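System: CHO-CHOP luciferase reporter cell line; amount: 500 cells/well; buffer or medium: F12 medium containing 10% fetal bovine serum; incubation: 6 h compound exposure at 37 °C after overnight seeding; measured by: luciferase luminescence after 10 min with Steady-Glo reagent; evaluation: % reporter activation, DMSO baseline versus tunicamycin full activation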
CHOP inhibitor: blocks CHOP induction under ER stress; inhibition, % at 10 µM; AID 2732; CHO-K1 CHOP-promoter luciferase, tunicamycin-induced, 15-18 h; 220,000 tested, 3.8% active;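 active = compounds that reduced the stress-induced luciferase reporter signal by more than about 70% of percent inhibition, limit read from the data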
T cruzi inh: T. cruzi replication inhibition; T. cruzi beta-gal in NIH3T3, luminescence, 90 h; 300,000 tested, 1.4% active; inhibition, % (no concentration beside the values);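 active = mean inhibition across valid replicates above about 55%, limit read from the data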;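 also: signal also drops with host cell toxicity which is not excluded here; higher percent means less beta-gal luminescence so fewer parasites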
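System: Mouse NIH/3T3 fibroblasts infected with β-gal-expressing T. cruzi Tulahuen C4 | Quantity: NIH/3T3 cells, 5,000 per well | Reagent: 5000 reporter trypomastigotes per well | Dosing: Compound pinned at 50 nL/well, DMSO | Schedule: 3 h host attachment, then at least 90 h co-culture | Detection: GalScreen luminescence, 60 min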
Hits are given with their value. This excerpt belongs to a sample that is enriched for hits.

`CC(C)NC(=O)c1sc2nc(-c3cccs3)cc(-c3cccs3)c2c1N` gave Dynein transport inactive, XBP1 UPR activ inactive, L major viab inactive, CHOP UPR activ inactive, CHOP inhibitor inactive and T cruzi inh inactive.
Screening Cc1ccc(CN2CCC(C(=O)NCCC(C)C)CC2)o1 returned Dynein transport inactive, XBP1 UPR activ inactive, L major viab 60.2, CHOP UPR activ inactive, CHOP inhibitor inactive and T cruzi inh inactive.
For CCN1CCN(C(=S)c2ccc([N+](=O)[O-])cc2)CC1 the results were Dynein transport inactive, XBP1 UPR activ inactive, L major viab 58, CHOP UPR activ inactive, CHOP inhibitor inactive and T cruzi inh inactive.
N=c1c2c(ncn1CCN1CCOCC1)Oc1ccc3ccccc3c1C2c1ccccc1 (configuration not stated) was read as Dynein transport inactive, XBP1 UPR activ inactive, L major viab 99, CHOP UPR activ inactive, CHOP inhibitor inactive and T cruzi inh inactive.
`CCC1(CC)NC(=O)N(CC(=O)OC(C)C(=O)Nc2cc([N+](=O)[O-])ccc2OC)C1=O` (configuration not stated) gave XBP1 UPR activ inactive, CHOP UPR activ inactive and T cruzi inh inactive.
For COC(=O)c1ccc(CSc2nc3c(c(=O)n2-c2ccc(F)cc2)SCC3)o1 the results were Dynein transport inactive, XBP1 UPR activ inactive, L major viab 100.1, CHOP UPR activ inactive, CHOP inhibitor inactive and T cruzi inh inactive.
For Cc1ccccc1OCCOC(=O)c1cc(S(=O)(=O)N2CCCCC2)ccc1N1CCOCC1 the results were XBP1 UPR activ inactive and CHOP UPR activ inactive.
Cc1cc(Br)c(NC(=O)CCNC(=O)OCc2ccccc2)cc1C was read as XBP1 UPR activ inactive, CHOP UPR activ inactive and T cruzi inh inactive.
`Cc1ccc(N/C(N)=N/c2nc(CSc3nnc(N)s3)cc(=O)[nH]2)cc1` gave Dynein transport inactive, XBP1 UPR activ inactive, CHOP UPR activ inactive, CHOP inhibitor inactive and T cruzi inh inactive.
Screening CCOC(=O)C1(CCOc2ccccc2)CCN(Cc2cccc3nonc23)CC1 returned Dynein transport inactive, XBP1 UPR activ inactive, L major viab 87, CHOP UPR activ inactive, CHOP inhibitor inactive and T cruzi inh 57.
`Cc1ccc(NC(=O)Nc2cccc([N+](=O)[O-])c2)cc1F` gave Dynein transport inactive, XBP1 UPR activ inactive, L major viab 53.4, CHOP UPR activ inactive, CHOP inhibitor inactive and T cruzi inh 55.3.
COc1cc(/C=C2/C(=O)ON=C2c2ccccc2)ccc1O was read as Dynein transport inactive, XBP1 UPR activ inactive, L major viab 88, CHOP UPR activ inactive, CHOP inhibitor inactive and T cruzi inh inactive.
Cc1ccc(-c2nc(CS(=O)CC(=O)NCc3ccco3)c(C)o2)cc1 (configuration not stated) was read as XBP1 UPR activ inactive, CHOP UPR activ inactive and T cruzi inh inactive.
COc1cccc(OCC(=O)NNC(=O)C(=O)Nc2cccc(C)c2)c1 was read as XBP1 UPR activ inactive, CHOP UPR activ inactive and T cruzi inh inactive.
Screening O=C(NC1CC1)C1CCN(c2ncccn2)CC1 returned XBP1 UPR activ inactive, CHOP UPR activ inactive and T cruzi inh inactive.
`COc1ccc(C2CC(c3cccs3)=NN2C(=O)CSc2nc(=O)n3ccc(C)cc3n2)cc1` (configuration not stated) gave XBP1 UPR activ inactive, CHOP UPR activ inactive and T cruzi inh inactive.
For Cc1cnc(NC(=O)CSc2ncc(-c3ccccc3)n2Cc2ccco2)s1 the results were Dynein transport inactive, XBP1 UPR activ inactive, L major viab inactive, CHOP UPR activ inactive, CHOP inhibitor 73.4 and T cruzi inh inactive.
For O=C(Nc1cc([N+](=O)[O-])ccc1Cl)c1ccc2c(c1)OCO2 the results were Dynein transport inactive, XBP1 UPR activ inactive, L major viab inactive, CHOP UPR activ inactive, CHOP inhibitor inactive and T cruzi inh inactive.
`CCCCCCC(=O)Cc1cc(OC)c(OC)cc1C=C(C(=O)OCC)C(=O)OCC` gave Dynein transport -4.3, L major viab inactive and CHOP inhibitor inactive.
CCOC(=O)C1(CCc2ccccc2)CCN(Cc2c(O)cccc2OC)CC1 was read as Dynein transport inactive, XBP1 UPR activ inactive, L major viab 91, CHOP UPR activ inactive, CHOP inhibitor 73 and T cruzi inh inactive.
`CCCN(C(=O)CSCc1ccccc1C)c1c(N)n(Cc2ccccc2)c(=O)[nH]c1=O` gave XBP1 UPR activ inactive, CHOP UPR activ inactive and T cruzi inh inactive.
For O=C1/C(=C\c2cccnc2)SC(=S)N1C1CCS(=O)(=O)C1 (configuration not stated) the results were Dynein transport inactive, XBP1 UPR activ inactive, L major viab 72.9, CHOP UPR activ inactive, CHOP inhibitor inactive and T cruzi inh inactive.
For CCOc1ccc2nc(C)cc(Nc3ccc(N4CCOCC4)cc3)c2c1 the results were Dynein transport inactive, XBP1 UPR activ inactive, L major viab 64, CHOP UPR activ inactive, CHOP inhibitor inactive and T cruzi inh inactive.
Cc1ccc(S(=O)(=O)N2C[C@@H]3[C@H]4CC[C@H](C4)[C@@H]3[C@@H](C)[C@@H]2c2ccn([Si](C(C)C)(C(C)C)C(C)C)c2)cc1 was read as XBP1 UPR activ inactive and CHOP UPR activ inactive.
Screening NC(=O)CC(NC(=O)Cc1ccc(Br)cc1)c1ccc(N2CCC(Cc3ccccc3)CC2)c([N+](=O)[O-])c1 (configuration not stated) returned Dynein transport inactive, XBP1 UPR activ inactive, CHOP UPR activ inactive, CHOP inhibitor 96 and T cruzi inh inactive.
`CC(C)(C)NC(=O)c1ccccc1NC(=O)C1CC(=O)N(C2CCCCC2)C1` (configuration not stated) gave XBP1 UPR activ inactive, CHOP UPR activ inactive and T cruzi inh inactive.
Screening COc1ccc(C(=O)Cn2cc([N+](=O)[O-])nc2C)cc1 returned XBP1 UPR activ inactive, CHOP UPR activ inactive and T cruzi inh inactive.
Screening CCCn1c(Nc2cccc(OC)c2)nc2ccccc21 returned XBP1 UPR activ inactive, CHOP UPR activ inactive and T cruzi inh inactive.
Screening Cc1ccccc1Cn1c(=N)n(CC(=O)c2ccco2)c2ccccc21 returned Dynein transport inactive, XBP1 UPR activ inactive, L major viab 86.4, CHOP UPR activ inactive, CHOP inhibitor inactive and T cruzi inh inactive.
